Test results: ChEMBL document CHEMBL1126849, “Synthesis of A-ring fluorinated derivatives of (17 alpha,20E/Z)-[125I]iodovinylestradiols: effect on receptor binding and receptor-mediated target tissue uptake” (J Med Chem, 1993)

Columns and labels:
[1] = system: Rattus norvegicus; assay: Biodistribution in uterus / spleen, muscle, lungs of immature female rat after 5 hour administration of 3 micro Ci (111 kBq) in the absence of 60 microg estradiol; assay type: ADME, organism-based; conditions: in vivo
How it was run: (§1)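 Immature female Long Evans rats (21–24 days, 45–70 g), 3–5 per group, unanesthetized in retention cages, given 3 μCi (111 kBq) 125I-labeled steroid by lateral tail vein. Vehicle: ethanol diluted with saline containing 1% Tween-80, final ethanol 9%. +E2 group co-injected 60 μg unlabeled estradiol (1 h only). Killed under ether; tissues KCl-washed, weighed, gamma-counted. Output: %ID/g (mean, SE) and uterus to blood or nontarget (muscle, spleen, lungs) ratios.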

[2] = system: Rattus norvegicus; assay: Biodistribution in thyroid of immature female rat after 5 hour administration of 3 micro Ci (111 kBq) in the absence of 60 microg estradiol; assay type: ADME, organism-based, Thyroid gland; conditions: in vivo
How it was run: (§2)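 Immature female Long Evans rats (21–24 days, 45–70 g), three to five per group, given 125I-labeled steroid (3 μCi, 111 kBq) by lateral tail vein without anesthesia. Vehicle: ethanol diluted in saline with 1% Tween-80, final ethanol 9%, 0.22 μm filtered. +E2 groups received 60 μg unlabeled estradiol co-injected. Killed under ether at set times; tissues KCl-washed, blotted, weighed, gamma counted; %ID/g, mean with SE.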

[3] = system: Rattus norvegicus; assay: Biodistribution in uterus / blood of immature female rat after 1 hr administration of 3 micro Ci (111 kBq) in the absence of 60 microg estradiol; assay type: ADME, organism-based; conditions: in vivo
How it was run: (§3)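 Same in vivo procedure: immature female Long Evans rats (21–24 days), three to five per group, 3 μCi (111 kBq) tracer i.v. via tail vein in 9% ethanol/saline/1% Tween-80, ± 60 μg estradiol co-injected at 1 h. Uterus %ID/g (gamma counting) divided by blood, or by nontarget organ (muscle, spleen, lungs), %ID/g to give ratios.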

[4] = system: Rattus norvegicus; assay: Biodistribution in blood of immature female rat after 12 hour administration of 3 micro Ci (111 kBq) in the absence of 60 microg estradiol; assay type: ADME, organism-based; conditions: in vivo
How it was run: (§4)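 Immature female Long Evans rats (21–24 days, 45–70 g), unanesthetized in retention cages, given 3 µCi (111 kBq) 125I-labeled steroid i.v. via lateral tail vein. Vehicle was ethanol diluted in saline containing 1% Tween-80, giving 9% ethanol final. The blocking group received 60 µg unlabeled estradiol co-injected. Rats were killed under ether by axillary bleeding, and tissues were KCl-washed and gamma-counted. Data are %ID/g, mean ± SE, n=3–5.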

[5] = system: Rattus norvegicus; assay: Biodistribution in uterus of immature female rat after 12 hour administration of 3 micro Ci (111 kBq) in the absence of 60 microg estradiol; assay type: ADME, organism-based; conditions: in vivo; how it was run: as §1
[6] = system: Rattus norvegicus; assay: Biodistribution in muscle of immature female rat after 1 hr administration of 3 micro Ci (111 kBq) in the presence of (+E2); assay type: ADME, organism-based, Muscle tissue; conditions: in vivo; how it was run: as §2
[7] = system: Rattus norvegicus; assay: Biodistribution in liver of immature female rat after 5 hour administration of 3 micro Ci (111 kBq) in the absence of 60 microg estradiol; assay type: ADME, organism-based; conditions: in vivo; how it was run: as §4
[8] = system: Rattus norvegicus; assay: Biodistribution in uterus of immature female rat after 5 hour administration of 3 micro Ci (111 kBq) in the absence of 60 microg estradiol; assay type: ADME, organism-based; conditions: in vivo; how it was run: as §1
[9] = system: Rattus norvegicus; assay: Biodistribution in kidney of immature female rat after 12 hour administration of 3 micro Ci (111 kBq) in the absence of 60 microg estradiol; assay type: ADME, organism-based; conditions: in vivo; how it was run: as §4
[10] = system: Rattus norvegicus; assay: Biodistribution in lungs of immature female rat after 1 hr administration of 3 micro Ci (111 kBq) in the presence of (+E2); assay type: ADME, organism-based, Lung; conditions: in vivo; how it was run: as §4
[11] = system: Rattus norvegicus; assay: Biodistribution in thyroid of immature female rat after 1 hr administration of 3 micro Ci (111 kBq) in the absence of 60 microg estradiol; assay type: ADME, organism-based, Thyroid gland; conditions: in vivo; how it was run: as §2
[12] = system: Rattus norvegicus; assay: Biodistribution in uterus / spleen, muscle, lungs of immature female rat after 1 hr administration of 3 micro Ci (111 kBq) in the absence of 60 microg estradiol; assay type: ADME, organism-based; conditions: in vivo; how it was run: as §3
[13] = system: Rattus norvegicus; assay: Biodistribution in kidney of immature female rat after 1 hr administration of 3 micro Ci (111 kBq) in the presence of (+E2); assay type: ADME, organism-based; conditions: in vivo; how it was run: as §4
[14] = system: Rattus norvegicus; assay: Biodistribution in blood of immature female rat after 1 hr administration of 3 micro Ci (111 kBq) in the presence of (+E2); assay type: ADME, organism-based; conditions: in vivo; how it was run: as §4
[15] = system: Rattus norvegicus; assay: Biodistribution in uterus / blood of immature female rat after 1 hr administration of 3 micro Ci (111 kBq) in the presence of (+E2); assay type: ADME, organism-based; conditions: in vivo; how it was run: as §3
[16] = system: Rattus norvegicus; assay: Biodistribution in lungs of immature female rat after 5 hour administration of 3 micro Ci (111 kBq) in the absence of 60 microg estradiol; assay type: ADME, organism-based, Lung; conditions: in vivo; how it was run: as §2
[17] = system: Rattus norvegicus; assay: Biodistribution in kidney of immature female rat after 5 hour administration of 3 micro Ci (111 kBq) in the absence of 60 microg estradiol; assay type: ADME, organism-based; conditions: in vivo; how it was run: as §4
[18] = system: Rattus norvegicus; assay: Biodistribution in spleen of immature female rat after 12 hour administration of 3 micro Ci (111 kBq) in the absence of 60 microg estradiol; assay type: ADME, organism-based; conditions: in vivo; how it was run: as §2
[19] = system: Rattus norvegicus; assay: Biodistribution in fat of immature female rat after 1 hr administration of 3 micro Ci (111 kBq) in the absence of 60 microg estradiol; assay type: ADME, organism-based, Adipose tissue; conditions: in vivo; how it was run: as §4
[20] = system: Rattus norvegicus; assay: Biodistribution in lungs of immature female rat after 12 hour administration of 3 micro Ci (111 kBq) in the absence of 60 microg estradiol; assay type: ADME, organism-based, Lung; conditions: in vivo; how it was run: as §2
[21] = biological target: Estrogen receptor (Mus musculus) (UniProt O08537+P19785); assay: Relative binding affinity (RBA) against murine cytoplasmic estrogen receptor incubated at 0-4 degree Celsius for 18 hours; assay type: protein assay
How it was run: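 Competitive binding on murine uterine cytoplasmic extract with 20 nM [3H]estradiol and competitor steroids at 2 nM–20 μM, incubated 18 h at 0–4 °C. RBA = 100 × ratio of […] concentration giving 50% competition for specific binding. Mean of three experiments with SD.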

[22] = system: Rattus norvegicus; assay: Biodistribution in uterus / blood of immature female rat after 12 hour administration of 3 micro Ci (111 kBq) in the absence of 60 microg estradiol; assay type: ADME, organism-based; conditions: in vivo; how it was run: as §3
[23] = system: Rattus norvegicus; assay: Biodistribution in liver of immature female rat after 3 hour administration of 3 micro Ci (111 kBq) in the absence of 60 microg estradiol; assay type: ADME, organism-based; conditions: in vivo; how it was run: as §4
[24] = system: Rattus norvegicus; assay: Biodistribution in fat of immature female rat after 12 hour administration of 3 micro Ci (111 kBq) in the absence of 60 microg estradiol; assay type: ADME, organism-based, Adipose tissue; conditions: in vivo; how it was run: as §4
[25] = system: Rattus norvegicus; assay: Biodistribution in thyroid of immature female rat after 12 hour administration of 3 micro Ci (111 kBq) in the absence of 60 microg estradiol; assay type: ADME, organism-based, Thyroid gland; conditions: in vivo; how it was run: as §2
[26] = system: Rattus norvegicus; assay: Biodistribution in uterus of immature female rat after 1 hr administration of 3 micro Ci (111 kBq) in the absence of 60 microg estradiol; assay type: ADME, organism-based; conditions: in vivo; how it was run: as §1
[27] = system: Rattus norvegicus; assay: Biodistribution in muscle of immature female rat after 1 hr administration of 3 micro Ci (111 kBq) in the absence of 60 microg estradiol; assay type: ADME, organism-based, Muscle tissue; conditions: in vivo; how it was run: as §2
[28] = system: Rattus norvegicus; assay: Biodistribution in thyroid of immature female rat after 1 hr administration of 3 micro Ci (111 kBq) in the presence of (+E2); assay type: ADME, organism-based, Thyroid gland; conditions: in vivo; how it was run: as §2
[29] = system: Rattus norvegicus; assay: Biodistribution in muscle of immature female rat after 5 hour administration of 3 micro Ci (111 kBq) in the absence of 60 microg estradiol; assay type: ADME, organism-based, Muscle tissue; conditions: in vivo; how it was run: as §2
[30] = system: Rattus norvegicus; assay: Biodistribution in spleen of immature female rat after 1 hr administration of 3 micro Ci (111 kBq) in the absence of 60 microg estradiol; assay type: ADME, organism-based; conditions: in vivo; how it was run: as §2

Chain of Estrogen receptor (Mus musculus) (O08537 whole entry, looked up): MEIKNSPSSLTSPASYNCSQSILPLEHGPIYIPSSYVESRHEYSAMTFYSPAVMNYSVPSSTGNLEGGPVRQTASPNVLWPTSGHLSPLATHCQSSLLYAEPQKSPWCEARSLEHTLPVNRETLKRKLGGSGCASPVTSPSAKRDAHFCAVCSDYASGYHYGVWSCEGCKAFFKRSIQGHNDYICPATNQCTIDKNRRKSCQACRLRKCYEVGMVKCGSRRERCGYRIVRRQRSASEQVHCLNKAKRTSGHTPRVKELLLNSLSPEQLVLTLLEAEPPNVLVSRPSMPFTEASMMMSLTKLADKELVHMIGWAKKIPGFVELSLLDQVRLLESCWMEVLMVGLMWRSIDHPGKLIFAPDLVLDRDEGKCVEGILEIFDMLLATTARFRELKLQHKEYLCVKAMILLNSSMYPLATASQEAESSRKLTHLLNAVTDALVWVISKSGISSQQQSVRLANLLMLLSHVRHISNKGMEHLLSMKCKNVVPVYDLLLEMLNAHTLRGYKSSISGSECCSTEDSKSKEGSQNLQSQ
Chain of Estrogen receptor (Mus musculus) (P19785 whole entry, looked up): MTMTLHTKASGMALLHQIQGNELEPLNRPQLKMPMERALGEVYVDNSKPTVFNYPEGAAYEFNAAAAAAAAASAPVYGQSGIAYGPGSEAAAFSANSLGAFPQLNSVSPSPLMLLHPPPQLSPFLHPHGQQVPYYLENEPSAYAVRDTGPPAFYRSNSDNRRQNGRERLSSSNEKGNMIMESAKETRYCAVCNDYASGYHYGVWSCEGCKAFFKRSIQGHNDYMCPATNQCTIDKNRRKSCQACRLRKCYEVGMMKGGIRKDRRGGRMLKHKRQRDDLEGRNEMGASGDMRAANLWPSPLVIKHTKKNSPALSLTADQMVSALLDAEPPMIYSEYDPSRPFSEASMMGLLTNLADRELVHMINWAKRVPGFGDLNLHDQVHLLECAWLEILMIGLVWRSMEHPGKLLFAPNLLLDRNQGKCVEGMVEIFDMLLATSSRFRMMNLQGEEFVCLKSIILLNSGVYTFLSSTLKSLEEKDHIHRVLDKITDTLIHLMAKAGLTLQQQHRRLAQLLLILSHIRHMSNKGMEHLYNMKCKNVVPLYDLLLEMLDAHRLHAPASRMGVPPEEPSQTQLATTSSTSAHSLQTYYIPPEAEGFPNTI

C[C@]12CC[C@@H]3c4cc(F)c(O)cc4CC[C@H]3[C@@H]1CC[C@@]2(O)/C=C\I
uterus to nontarget tissue ratio [1]: 18.05%
ID/g [2]: 149.9%
uterus-to-blood ratio of %ID/g [3]: 7.34%
ID/g [4]: 0.17%
ID/g [5]: 2.51%
ID/g [6]: 2.16%
ID/g [7]: 1.16%
ID/g [8]: 3.67%
ID/g [9]: 0.14%
ID/g [10]: 0.75%
ID/g [11]: 39%
uterus-to-nontarget tissue uptake ratio [12]: 7.32%
ID/g [13]: 0.65%
ID/g [14]: 0.58%
uterus/blood %ID/g ratio [15]: 1.2%
ID/g [16]: 0.24%
ID/g [17]: 0.3%
ID/g [18]: 0.17%
ID/g [19]: 2.19%
ID/g [20]: 0.12%
RBA [21]: 53.7
Uterus-to-blood radioactivity ratio (dimensionless) [22]: 15.69%
ID/g [23]: 1.76%
ID/g [24]: 0.19%
ID/g [25]: 365%
ID/g [26]: 4.41%
ID/g [27]: 0.57%
ID/g [28]: 36.11%
ID/g [29]: 0.14%
ID/g [30]: 0.55%

C[C@]12CC[C@@H]3c4ccc(O)c(F)c4CC[C@H]3[C@@H]1CC[C@@]2(O)/C=C\I
uterus to nontarget tissue ratio [1]: 28.59%
ID/g [2]: 117%
uterus-to-blood ratio of %ID/g [3]: 15.19%
ID/g [4]: 0.24%
ID/g [5]: 6.02%
ID/g [6]: 0.51%
ID/g [7]: 1.64%
ID/g [8]: 10.22%
ID/g [9]: 0.74%
ID/g [10]: 1.14%
ID/g [11]: 42.2%
uterus-to-nontarget tissue uptake ratio [12]: 8.31%
ID/g [13]: 0.85%
ID/g [14]: 0.55%
uterus/blood %ID/g ratio [15]: 1.65%
ID/g [16]: 0.56%
ID/g [17]: 0.58%
ID/g [18]: 0.43%
ID/g [19]: 4.3%
ID/g [20]: 0.8%
RBA [21]: 66.9
Uterus-to-blood radioactivity ratio (dimensionless) [22]: 27.32%
ID/g [23]: 1.95%
ID/g [24]: 0.75%
ID/g [25]: 488%
ID/g [26]: 10.44%
ID/g [27]: 1.26%
ID/g [28]: 50.6%
ID/g [29]: 0.38%
ID/g [30]: 1.02%
